# Assay outcomes as filed in PubChem BioAssay.
# An excerpt weighted towards active compounds, which were near 9.6% of everything screened.
# Lmaj promast – Leishmania major promastigote growth inhibition, primary screen | inhibition, % at 10 µM | 200,000 compounds, 9% hits | Leishmania major promastigotes, resazurin fluorescence viability | AID 1063, 2008; in the data active = inhibition above about 50%;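 note: promastigotes grown with compound for 44 hours at 28 °C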
# TNAP act hi DEA – TNAP activators at high phosphate acceptor level, primary screen, biochemical, luminescence, uHTS. activation factor at 20 µM. Alkaline phosphatase, tissue-nonspecific isozyme (Homo sapiens), P05186. 200,000 tested, under 10 active. purified TNAP, CDP-star luminescence, 1 M DEA, 30 min; stronger effect = higher value; 0 = EDTA background, 1 = DMSO-only activity;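 active = activation factor at least 2 at 20 µM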
# Target sequence (P05186 whole entry, looked up): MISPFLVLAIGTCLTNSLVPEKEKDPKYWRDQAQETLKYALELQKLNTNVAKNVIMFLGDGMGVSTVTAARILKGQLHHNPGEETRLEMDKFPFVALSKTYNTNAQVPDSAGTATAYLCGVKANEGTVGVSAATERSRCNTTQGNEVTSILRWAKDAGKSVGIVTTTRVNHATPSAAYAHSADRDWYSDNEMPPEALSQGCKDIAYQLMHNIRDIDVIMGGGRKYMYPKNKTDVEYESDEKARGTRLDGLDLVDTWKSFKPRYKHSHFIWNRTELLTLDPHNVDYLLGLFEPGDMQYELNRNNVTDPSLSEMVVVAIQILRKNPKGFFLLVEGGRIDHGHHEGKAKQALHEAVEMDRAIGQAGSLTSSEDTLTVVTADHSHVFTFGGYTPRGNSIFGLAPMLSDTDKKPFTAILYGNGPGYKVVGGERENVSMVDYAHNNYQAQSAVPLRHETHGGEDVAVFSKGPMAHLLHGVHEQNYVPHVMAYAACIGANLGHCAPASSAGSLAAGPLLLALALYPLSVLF
#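 Control set: EDTA negative control, DMSO positive control / Assay system: human TNAP / Quantity: TNAP 1/800 final / Evaluation: TNAP activation factor scaled between EDTA and DMSO control wells / Measured by: luminescent substrate turnover signal / Compound dosing: one dose, 20 µM / Times: 30 min enzyme reaction at room temperature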
# HCT116 bCat-KO – primary screen for growth suppressors in beta-catenin knockout HCT116 cells (colon tumor, human). AID 818, 2007. 140,000 compounds, 1.5% hits. HCT116 beta-catenin knockout viability, CellTiter-Glo, 60 h; stronger effect = lower value. viability, % at 10 µM;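 active = viability at or under a set limit, the compound median less 4 SD, cut at about 6% in these data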
# TNAP inh hiacc – human TNAP enzyme inhibitors, primary screen, biochemical, luminescent, high phosphate acceptor level, uHTS; Alkaline phosphatase, tissue-nonspecific isozyme (Homo sapiens), P05186; purified TNAP, CDP-star luminescence, 1 M DEA; inhibition, % at 20 µM; 200,000 compounds, 0.03% hits;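 active = over 50% inhibition of tissue-nonspecific alkaline phosphatase at 20 µM in the single-dose screen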
# TNAP inh no acc – human TNAP enzyme inhibitors, primary screen, biochemical, luminescent, no phosphate acceptor, uHTS; Alkaline phosphatase, tissue-nonspecific isozyme (Homo sapiens), P05186; purified TNAP, CDP-star luminescence, 30 min; inhibition, % at 20 µM; 200,000 compounds, 0.26% hits; AID 1012, 2008;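 active = tissue-nonspecific alkaline phosphatase inhibition above about 50% at 20 µM in the single-dose screen, limit read from the data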
# HCT116 PTEN-null – growth suppression of PTEN-null HCT116, primary screen, cell-based, CellTiter-Glo | HCT116 PTEN-null viability, 60 h; stronger effect = lower value | viability, % at 10 µM | 140,000 compounds, 1.2% hits | AID 827, 2007;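 active = viability at or below a set limit, 4 SD under the median of all tested compounds, cut at about 3.7% in these data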;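 note: PTEN knockout HCT116 line with beta catenin targeted HCT116 as companion control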
# Numbers stand for hits; – = inactive; · = not tested or not shown.
SMILES,Lmaj promast,TNAP act hi DEA,HCT116 bCat-KO,TNAP inh hiacc,TNAP inh no acc,HCT116 PTEN-null
COc1ccccc1NC(=O)c1ccc([N+](=O)[O-])cc1[N+](=O)[O-],85,–,·,–,–,·
CCC(=O)N(C1=C(NC(C)C)C(=O)c2ccccc2C1=O)C(C)C,–,–,·,–,–,·
CC(=O)c1ccc(OCC(O)CN2CCC(C)CC2)cc1 (stereo unspecified),88,–,–,–,–,–
CN(C)S(=O)(=O)c1cccc(C(=O)Nc2cc(Cl)ccc2O)c1,–,–,–,–,–,–
Cc1ccc2cc3c(N)c4c(C)ccc(C)c4nc3nc2c1,100,–,·,–,–,·
NC(=S)N/N=C/c1ccccc1OCCSc1ccc(Cl)cc1,100.3,–,–,–,–,–
O=C1CN(CC(=O)Nc2cccc(Cl)c2Cl)c2ccccc2N1,–,–,·,–,–,·
COc1ccc(N(C(=O)c2cnsn2)C(C(=O)NC2CCCCC2)c2ccncc2)cc1 (stereo unspecified),58,–,–,–,–,–
CCN(CC)C(=S)Nc1ccc(Cl)c(Cl)c1,62,–,–,–,–,–
CC(C)NC(=O)CSc1nc(N)c(-c2ccccc2)c(=O)[nH]1,–,–,·,–,–,·
O=C(CN1C(=O)NC2(CCOc3ccccc32)C1=O)Nc1cccc(Cl)c1 (stereo unspecified),–,–,·,–,–,·
COc1cc(C(=O)ON=C2C=C(C)C(=O)C(C)=C2)cc(OC)c1OC,89,–,–,–,–,–
CCCC(=O)N=C1SC2CS(=O)(=O)CC2N1c1ccc(-c2nc3ccc(C)cc3s2)cc1 (stereo unspecified),–,–,–,–,–,–
O=C(C1=C[C@H](c2coc3ccccc3c2=O)C[C@H](OCCCCO)O1)N1CCN(Cc2ccc3c(c2)OCO3)CC1,–,–,·,–,–,·
COc1ccccc1Nc1nc(-c2ccc3c(c2)NC(=O)CO3)cs1,–,–,·,–,–,·
O=C(c1ccc(CN2CCc3ccccc3C2)cc1)N1CCCCC1,63.5,–,–,–,–,–
CCOC(=O)C1=C(c2ccccc2)ON(C)C1c1ccccc1 (stereo unspecified),–,–,–,–,–,–
O=C(CCl)Nc1ccc(-c2ccccc2)cc1,79,–,·,–,–,·
COc1cccc(/C=N/NC(N)=S)c1OCc1ccccc1Cl,–,–,–,–,–,–
COc1ccc(C2CC(=O)C3=C(C2)Nc2ncnn2C3c2ccccc2)cc1 (stereo unspecified),91,–,–,–,–,–
Cn1cc(CNCc2cnc3ccccn23)c(-c2ccc(Oc3ccccc3)cc2)n1,–,–,·,–,74,·
CCOc1ccc(N2C(=O)CC(N(CCc3ccc(OC)cc3)C(=O)/C=C/C(=O)O)C2=O)cc1 (stereo unspecified),–,–,·,–,–,·
O=C1CC(SC(=Nc2ccccc2)Nc2ccccc2)C(=O)N1c1ccc(Cl)c(Cl)c1 (stereo unspecified),66,–,–,–,–,–
CCOC(=O)N1CCN(C(=O)c2cn(CC)c3ccc(S(=O)(=O)N4CCCCC4)cc3c2=O)CC1,–,–,·,–,–,·
Cc1ccccc1-c1nnc(NC(=O)CSc2nc3ccccc3s2)s1,–,–,–,–,–,–
SMILES,Lmaj promast,TNAP act hi DEA,HCT116 bCat-KO,TNAP inh hiacc,TNAP inh no acc,HCT116 PTEN-null
COC(=O)/C(=C/c1cccnc1)NC(=O)c1ccccc1,–,–,–,–,–,–
O=C(NCc1ccccc1)C1=C[C@@H](c2csc3ccccc23)C[C@@H](OCc2ccc(CO)cc2)O1,73.9,–,·,–,–,·
Nc1nnc(SCC(=O)OCC(=O)Nc2ccccc2)s1,–,–,·,–,–,·
CCOC(=O)C1CCN(CCC(=O)Nc2ccccc2Cl)CC1,78,–,–,–,–,–
Cc1cc(O)ccc1NC(=O)CCN1C(=O)c2ccc([N+](=O)[O-])cc2C1=O,70,–,–,–,–,–
CN(Cc1cn(C)nc1-c1ccc(Oc2ccccc2)cc1)CC1COCCO1 (stereo unspecified),85,–,·,–,–,·
CCC(=O)Nc1cccc(C(=O)/C=C/c2ccc(F)cc2)c1,100,–,·,–,–,·
Cc1c(Cl)cccc1NC(=O)CCN1CCCCC1,–,–,–,–,–,–
COCCNC(=O)c1cc(Br)ccc1Cl,–,–,–,–,–,–
CCN(CC)c1ccc(N2C(=O)/C(=C/c3cccs3)SC2=S)cc1,–,–,–,–,–,–
CC1CCN(CCCCOc2ccc(C(=O)c3ccccc3)cc2)CC1,99,–,–,–,–,–
CC(C)CNC(=S)N1CCC(NC(=O)c2ccco2)CC1,–,–,·,–,–,·
Cc1cccc(C2CC(c3ccc(Cl)cc3)Nc3nc(N)nn32)c1 (stereo unspecified),64,–,–,–,–,–
C=CCNc1ncnc2c1[nH]c1ccc(Cl)cc12,100,–,–,–,–,–
COc1cc(Cl)ccc1NC(=S)N(CCN1CCOCC1)C1CCN(C(C)=O)CC1,–,–,·,–,–,·
O=C(NCc1cccnc1)c1ccc(CN2CCc3ccccc3C2)cc1,63.0,–,–,–,–,–
C=C1C(=O)C=C2CN(C(=O)c3ccccc3)[C@@](Cc3ccc(F)cc3)(C(=O)OC)[C@@H]12,100,–,0.9,–,–,1.0
Cc1ccc(C(=O)Nc2ccc(CN3CCCCC3)cc2)c(C)c1,74,–,·,–,–,·
CCCCNc1ccc(S(=O)(=O)c2cccc([N+](=O)[O-])c2)cc1[N+](=O)[O-],–,–,–,–,–,–
O=C(NC12CC3CC(CC(C3)C1)C2)c1cc([N+](=O)[O-])ccc1N1CCOCC1,–,–,·,–,–,·
CCOc1ccc(CCNC(=O)c2cc3sc(Cl)cc3n2C)cc1OCC,–,–,–,–,–,–
CN(CC(=O)O)S(=O)(=O)c1ccc2c(c1)NC(=O)CC(=O)N2,–,–,·,–,–,·
COC1=C(Nc2ccc(OC)cc2)C(=O)c2ccccc2C1=O,69,–,–,–,–,–
Cc1cc(C)cc(C(=O)N2CC(C)SC2=Nc2cccc(S(=O)(=O)N(C)C)c2)c1 (stereo unspecified),98,–,–,–,–,–
